Laboratory results: ChEMBL document CHEMBL4371052, “Diarylcarbonates are a new class of deubiquitinating enzyme inhibitor” (Bioorg Med Chem Lett, 2019)
Activity calls are given as the source filed them. The calls are words filed in the database; no cut-off is given here.

Columns and labels:
[1] = target: T1, Ubiquitin carboxyl-terminal hydrolase 8 (Homo sapiens) (UniProt P40818); assay: Inhibition of USP8 in HEK293T cell lysates at 25 uM using HA-tagged vinyl-sulfone as substrate preincubated for 19 to 60 mins followed by substrate addition and measured after 19 to 25 mins by Western blot analysis; assay type: subcellular; conditions: Lysate
T1 sequence (whole entry): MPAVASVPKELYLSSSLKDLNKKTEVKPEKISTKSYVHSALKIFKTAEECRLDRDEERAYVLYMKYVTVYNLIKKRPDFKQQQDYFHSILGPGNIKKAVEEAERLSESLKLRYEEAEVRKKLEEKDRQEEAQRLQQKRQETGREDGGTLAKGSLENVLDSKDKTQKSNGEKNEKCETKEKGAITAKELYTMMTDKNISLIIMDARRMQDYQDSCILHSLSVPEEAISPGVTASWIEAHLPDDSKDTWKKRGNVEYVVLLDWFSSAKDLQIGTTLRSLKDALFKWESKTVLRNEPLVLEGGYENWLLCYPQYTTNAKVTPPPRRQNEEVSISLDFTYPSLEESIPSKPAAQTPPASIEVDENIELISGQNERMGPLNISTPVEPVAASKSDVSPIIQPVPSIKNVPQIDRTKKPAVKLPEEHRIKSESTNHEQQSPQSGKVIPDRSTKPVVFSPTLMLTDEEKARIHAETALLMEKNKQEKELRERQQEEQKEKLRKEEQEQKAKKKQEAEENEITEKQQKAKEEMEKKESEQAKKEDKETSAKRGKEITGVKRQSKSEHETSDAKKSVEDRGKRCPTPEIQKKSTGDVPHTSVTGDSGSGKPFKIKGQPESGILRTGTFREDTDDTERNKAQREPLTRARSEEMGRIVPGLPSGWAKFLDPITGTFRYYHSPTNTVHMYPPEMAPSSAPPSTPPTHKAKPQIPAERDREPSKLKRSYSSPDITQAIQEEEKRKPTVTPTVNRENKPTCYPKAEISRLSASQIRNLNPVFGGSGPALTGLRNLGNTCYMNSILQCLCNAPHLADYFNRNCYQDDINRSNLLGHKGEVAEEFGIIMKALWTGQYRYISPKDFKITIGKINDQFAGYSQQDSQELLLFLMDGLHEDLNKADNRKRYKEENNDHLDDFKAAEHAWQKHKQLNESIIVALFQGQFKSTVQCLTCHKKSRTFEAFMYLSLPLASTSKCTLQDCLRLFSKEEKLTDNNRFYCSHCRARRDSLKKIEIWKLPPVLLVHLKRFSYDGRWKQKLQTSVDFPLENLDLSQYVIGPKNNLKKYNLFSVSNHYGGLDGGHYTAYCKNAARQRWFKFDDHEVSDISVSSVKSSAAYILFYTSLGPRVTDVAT

[2] = target: Ubiquitin carboxyl-terminal hydrolase isozyme L5 (Homo sapiens) (UniProt Q9Y5K5); assay: Inhibition of UCHL5 in HEK293T cell lysates assessed as enzyme recovery at 250 uM using HA-tagged vinyl-sulfone as substrate preincubated for 40 mins followed by 10-fold dilution and subsequent substrate addition measured within 15 mins by Western blot analysis; assay type: subcellular; conditions: Lysate
Ubiquitin carboxyl-terminal hydrolase isozyme L5 (Homo sapiens), sequence (Q9Y5K5 whole entry): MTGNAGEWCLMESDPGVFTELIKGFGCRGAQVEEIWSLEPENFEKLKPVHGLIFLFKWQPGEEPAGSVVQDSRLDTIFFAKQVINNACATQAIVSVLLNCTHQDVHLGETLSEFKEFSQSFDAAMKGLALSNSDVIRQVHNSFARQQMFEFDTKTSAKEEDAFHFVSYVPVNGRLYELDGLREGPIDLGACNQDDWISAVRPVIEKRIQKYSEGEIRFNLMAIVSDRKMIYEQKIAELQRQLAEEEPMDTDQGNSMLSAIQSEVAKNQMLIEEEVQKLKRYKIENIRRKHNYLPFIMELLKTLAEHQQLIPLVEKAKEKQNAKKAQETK

[3] = target: T2, Ubiquitin carboxyl-terminal hydrolase 19 (Homo sapiens) (UniProt O94966); assay: Inhibition of USP19 in HEK293T cell lysates assessed as enzyme recovery at 250 uM using HA-tagged vinyl-sulfone as substrate […] followed by 10-fold dilution and subsequent substrate addition measured up to 2 hrs by Western blot analysis; assay type: subcellular; conditions: Lysate
T2 sequence (whole entry): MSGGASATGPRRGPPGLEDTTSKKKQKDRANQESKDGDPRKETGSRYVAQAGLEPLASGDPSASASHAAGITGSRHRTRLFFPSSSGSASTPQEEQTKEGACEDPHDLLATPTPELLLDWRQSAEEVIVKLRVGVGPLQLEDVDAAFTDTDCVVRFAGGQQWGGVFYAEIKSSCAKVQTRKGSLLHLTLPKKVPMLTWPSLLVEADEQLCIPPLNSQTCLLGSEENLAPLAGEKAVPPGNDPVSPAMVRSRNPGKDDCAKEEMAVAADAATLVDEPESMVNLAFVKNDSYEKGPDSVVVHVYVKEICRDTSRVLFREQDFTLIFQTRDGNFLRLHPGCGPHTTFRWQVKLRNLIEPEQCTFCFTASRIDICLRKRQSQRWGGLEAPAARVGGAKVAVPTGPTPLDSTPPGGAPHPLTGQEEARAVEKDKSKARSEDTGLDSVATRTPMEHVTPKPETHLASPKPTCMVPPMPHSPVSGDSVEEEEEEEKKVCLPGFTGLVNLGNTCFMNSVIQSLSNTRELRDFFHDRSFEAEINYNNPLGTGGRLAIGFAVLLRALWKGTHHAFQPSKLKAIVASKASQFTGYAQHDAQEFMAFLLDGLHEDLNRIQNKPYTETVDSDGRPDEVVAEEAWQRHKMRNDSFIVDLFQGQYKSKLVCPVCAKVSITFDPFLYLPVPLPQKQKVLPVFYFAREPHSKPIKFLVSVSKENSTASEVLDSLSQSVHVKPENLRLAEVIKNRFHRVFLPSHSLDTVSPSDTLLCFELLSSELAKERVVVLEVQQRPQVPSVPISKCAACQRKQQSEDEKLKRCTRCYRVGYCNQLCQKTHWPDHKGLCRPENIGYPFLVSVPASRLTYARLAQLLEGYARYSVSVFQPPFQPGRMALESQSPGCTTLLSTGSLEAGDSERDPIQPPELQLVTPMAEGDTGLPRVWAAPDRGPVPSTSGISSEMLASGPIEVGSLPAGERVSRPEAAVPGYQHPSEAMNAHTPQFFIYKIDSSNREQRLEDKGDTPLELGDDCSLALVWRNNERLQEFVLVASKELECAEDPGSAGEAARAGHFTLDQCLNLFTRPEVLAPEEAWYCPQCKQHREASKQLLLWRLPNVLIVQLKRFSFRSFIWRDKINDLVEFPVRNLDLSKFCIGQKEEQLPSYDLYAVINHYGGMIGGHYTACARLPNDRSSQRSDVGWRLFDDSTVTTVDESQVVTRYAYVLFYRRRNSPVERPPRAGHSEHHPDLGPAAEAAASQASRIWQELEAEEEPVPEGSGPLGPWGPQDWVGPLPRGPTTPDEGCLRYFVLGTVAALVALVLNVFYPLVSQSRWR

Trypsin = Trypsin (Homo sapiens, UniProt P07477+P07478+P35030); assay: Substrate activity at trypsin (unknown origin) by Michaelis-Menten plot analysis; assay type: ADME, protein assay
In short: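 Diarylcarbonate hydrolysis by chymotrypsin or trypsin measured across substrate concentrations; velocity versus substrate concentration fit for Km and kcat.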

B16-F10 = assay: Cytotoxicity against mouse B16F10 cells assessed as decrease in cell viability treated every 24 hrs measured after 72 hrs by alamar blue assay; assay type: functional, cell-based
In short: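 MCF7 or B16/F10 cells dosed with compound every 24 h. Viable cells were quantified with Alamar Blue after 72 h.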

Ficin (Ficus carica) = assay: Inhibition of fig ficin at 100 uM using Z-Arg-AMC as substrate preincubated for 30 mins followed by substrate addition by fluorescence assay

inhibition [1]: Active
inhibition [2]: Active
inhibition [3]: inactive
Kcat (Trypsin): 0.02 s⁻¹
Km (Trypsin; trypsin (isolated enzyme, unknown origin)): 1 µM
inhibition (Ficin (Ficus carica)): inactive
Structure (SMILES): NCc1ccc(OC(=O)Oc2ccc3ccccc3c2)cc1
Activity (B16-F10): Active
